Measurements reported in ChEMBL document CHEMBL1155549, “Sialic acid-mimic peptides as hemagglutinin inhibitors for anti-influenza therapy” (J Med Chem, 2010).
Calls of active or inactive are those of the source. No cut-off for these calls is given here. Where a SMILES comes first, the peptide text is derived from it. The star is where a group is joined. Biotin = O=C1N[C@H]2[C@H](CS[C@H]2CCCCC(=O)*)N1

Key:
[1] = tested on: Influenza A virus (A/New Caledonia/20/1999(H1N1)); assay: (§1) Binding affinity to Influenza A virus (A/New Caledonia/20/1999 (H1N1)) hemagglutininin by avidin-biotin peroxidase complex method
Summary of the method: (§2)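 HA was coated at 70 μg/mL overnight at 4 °C and blocked with 1% BSA/PBS. C-terminally biotinylated peptides (5-400 μM) were added for 2 h. After PBS washes, peroxidase-streptavidin was added for 1 h, and o-phenylenediamine colour was read as ΔA at 492 nm, in triplicate. Kd came from a Scatchard plot over 20-200 μM peptide.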

[2] = tested on: Influenza A virus (A/Wyoming/03/2003(H3N2)); assay: (§3) Binding affinity to Influenza A virus (A/Wyoming/03/2003 (H3N2)) hemagglutininin by avidin-biotin peroxidase complex method; summary of the method: as §2
[3] = tested on: Influenza A virus (A/Wuhan/359/1995(H3N2)); assay: Binding affinity to Influenza A virus (A/Wuhan/359/1995 (H3N2)) hemagglutininin by scintillation proximity assay
[4] = as §1; summary of the method: as §2
[5] = as §3; summary of the method: as §2

| Compound | Activity [1] | Activity [2] | Activity [3] | Kd [4] | Kd [5] |
| --- | --- | --- | --- | --- | --- |
| CSCC[C@H](NC(=O)[C@@H](NC(=O)[C@H](CCCNC(=N)N)NC(=O)[C@@H]1CCCN1C(=O)[C@H](CC(C)C)NC(=O)[C@H](C)NC(=O)[C@H](C)N)[C@H](C)O)C(=O)N[C@H](C(=O)N[C@@H](Cc1cnc[nH]1)C(=O)N1CCC[C@H]1C(=O)N[C@@H](CCCCN)C(=O)N1CCC[C@H]1C(=O)N[C@@H](C)C(=O)N[C@@H](CCC(N)=O)C(=O)N1CCC[C@H]1C(=O)N[C@@H](CCCCNC(=O)CCCC[C@@H]1SC[C@@H]2NC(=O)N[C@@H]21)C(N)=O)C(C)C | inactive | inactive |  |  |  |
| CC(C)C[C@H](NC(=O)[C@H](CCCNC(=N)N)NC(=O)[C@H](C)N)C(=O)N1CCC[C@H]1C(=O)N[C@@H](CCCNC(=N)N)C(=O)N[C@H](C(=O)N[C@@H](C)C(=O)N[C@H](C(=O)N[C@@H](Cc1cnc[nH]1)C(=O)N1CCC[C@H]1C(=O)N[C@@H](CCCCN)C(=O)N1CCC[C@H]1C(=O)N[C@@H](C)C(=O)N[C@@H](CCC(N)=O)C(=O)N1CCC[C@H]1C(=O)N[C@@H](CCCCNC(=O)CCCC[C@@H]1SC[C@@H]2NC(=O)N[C@@H]21)C(N)=O)C(C)C)[C@@H](C)O (H-ARLPRTAVHPKPAQPK(Biotin)-NH2) | inactive | inactive |  |  |  |
| H-ARLPRTMVHPKPAQP-NH2 |  |  | Dose-dependent effect | 31 µM | 22 µM |
| CSCC[C@H](NC(=O)[C@@H](NC(=O)[C@@H]1CCCN1C(=O)[C@H](CO)NC(=O)[C@H](CC(C)C)NC(=O)[C@H](CCCNC(=N)N)NC(=O)[C@@H](C)N)[C@@H](C)O)C(=O)N[C@H](C(=O)N[C@@H](Cc1cnc[nH]1)C(=O)N1CCC[C@H]1C(=O)N[C@@H](CC(N)=O)C(=O)NCC(=O)N[C@@H](C)C(=O)N[C@@H](CCC(N)=O)C(=O)N1CCC[C@H]1C(=O)O)C(C)C |  |  | Active |  |  |
